An excerpt weighted towards active compounds, which were near 0.49% of everything screened.
ABCG2 block: inhibitors of human ABCG2 transporter, ABCB1 counter-screen; Q9UNQ0; IgMXP3 cells, JC-1 efflux, flow cytometry; inhibition, % at 6.6 µM; 190,000 tested, 0.1% active; AID 1325;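 active means inhibition above 80%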;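 further: 0% = DMSO and 100% = nicardipine control wells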
Target sequence (Q9UNQ0 whole entry, looked up): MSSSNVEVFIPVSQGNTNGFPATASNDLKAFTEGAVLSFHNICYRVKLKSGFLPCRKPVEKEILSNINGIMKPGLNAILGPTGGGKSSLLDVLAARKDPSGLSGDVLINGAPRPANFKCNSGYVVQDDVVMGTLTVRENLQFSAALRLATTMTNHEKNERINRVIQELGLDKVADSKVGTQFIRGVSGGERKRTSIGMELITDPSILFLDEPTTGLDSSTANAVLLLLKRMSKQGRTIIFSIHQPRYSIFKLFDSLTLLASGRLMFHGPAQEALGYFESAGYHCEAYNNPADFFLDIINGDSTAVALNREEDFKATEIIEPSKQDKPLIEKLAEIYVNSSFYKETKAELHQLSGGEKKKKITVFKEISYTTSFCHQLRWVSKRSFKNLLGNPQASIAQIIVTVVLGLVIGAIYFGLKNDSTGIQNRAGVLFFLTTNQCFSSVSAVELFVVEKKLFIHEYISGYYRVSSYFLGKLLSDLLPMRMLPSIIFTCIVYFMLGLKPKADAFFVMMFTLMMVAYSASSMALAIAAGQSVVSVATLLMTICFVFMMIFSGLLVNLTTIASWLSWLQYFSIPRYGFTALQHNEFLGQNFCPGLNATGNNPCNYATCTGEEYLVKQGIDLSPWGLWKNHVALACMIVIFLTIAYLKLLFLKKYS
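Read-out basis: Efflux inhibition in percent versus controls | Test system: ABCG2 IgMXP3 and barcoded ABCB1 CCRF-Adr cell mix | Quantity: 3 million cells/mL in well | Schedule: 10 min at 25 °C | Control set: Nicardipine as high control, DMSO as low control | Reagent: JC-1 as fluorescent efflux pump substrate | Signal: Flow cytometry of retained JC-1 fluorescence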
ABCB1 block: human ABCB1 inhibition, ABCG2 as counter-screen. P08183. CCRF-Adr cells, JC-1 efflux, flow cytometry. inhibition, % at 6.6 µM. 190,000 tested, 0.067% active. AID 1326; in the data active means inhibition above about 40%;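 further: 0% = vehicle and 100% = reference inhibitor; higher value means more JC-1 retained so stronger ABCB1 efflux block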
HMGR II inh: blocks class II HMG-CoA reductase of Enterococcus faecalis; AID 1066; 190,000 tested, 0.41% active; inhibition, % at 10 µM; purified E. faecalis HMGR, NADPH absorbance 340 nm kinetic;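 active means inhibition above a set limit, the median over all tested compounds plus 3 SD, cut at about 9.5% in these data; inconclusive means no clear call, values can overlap the other calls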;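 further: enzyme runs in reverse so mevalonate oxidation gives rising NADPH absorbance; 0% = complete reaction with DMSO and 100% = background rate lacking mevalonate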
HSV augment: increases HSV replication in cells | HSV replication augmentation in cells, fold increase | maximum fold increase | 220,000 tested, 0.005% active; in the data active means maximum fold increase above about 1.5; inconclusive means no clear call, values can overlap the other calls; tested in PC3 cells
ABCB1 single pt: confirmation of human ABCB1 transporter inhibitors, ABCG2 counter-screen. shares compounds with ABCG2 block. CCRF-Adr cells, JC-1 efflux, flow cytometry. inhibition, % at 6.6 µM. 270 tested, 7% active. AID 1451;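 active means inhibition of pump activity above 50%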;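 further: 0% = DMSO and 100% = nicardipine full pump inhibition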
ABCG2 confirm: inhibits human ABCG2 efflux, confirmed at single point; shares compounds with ABCG2 block; IgMXP3 cells, JC-1 efflux, flow cytometry; inhibition, % at 6.6 µM; 270 tested, 6% active; AID 1453;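 active means inhibition above 50%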;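 further: 0% = DMSO wells and 100% = nicardipine pump inhibitor wells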
IgMXP3 fluor: IgMXP3 autofluorescence flag for ABCG2 confirmation. shares compounds with ABCG2 block. IgMXP3 cells, compound autofluorescence 488/530 nm, flow; active compounds read high. fluorescence at 6.6 µM. 270 tested, 30% active;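 active means fluorescence in ABCG2-expressing cells above the plate's control-well mean plus 3 SD, cut at about 15 in these data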;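 further: median cell fluorescence with compound minus that of DMSO-treated control cells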
CCRF-Adr fluor: counter-screen for ABCB1 inhibitors: compound fluorescence in CCRF-Adr cells | AID 1483 | fluorescence at 6.6 µM | compound autofluorescence 488/530 nm, flow cytometry; active compounds read high | 270 tested, 30% active | shares compounds with ABCG2 block;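 active means fluorescence beyond the plate control mean plus 3 SD, with a fluorescence-to-maximum score over 2, cut at about 25 in these data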
Active calls of the source: *; i = inactive; ? = inconclusive; / = no result given; + = active, no number.

SMILES	ABCG2 block	ABCB1 block	HMGR II inh	HSV augment	ABCB1 single pt	ABCG2 confirm	IgMXP3 fluor	CCRF-Adr fluor
COc1ccc(NC(=O)c2ccccc2N(Cc2ccccc2)S(C)(=O)=O)cc1	2.8	1.1	-4.8	i	/	/	/	/
c1ccc(-c2cc(-c3ccccc3)n3ncnc3n2)cc1	20.2	1.5	-4.8	i	/	/	/	/
N#Cc1c(-c2ccccc2Cl)cc(-c2ccccc2)[nH]c1=S	-2.1	-1.2	0.7	i	/	/	/	/
COc1ccc(Cl)cc1NC(=O)COC(=O)CCCN1C(=O)c2ccccc2C1=O	3.5	1.5	-9.7	i	1.4	19.6	-1.39	0.16
Cc1cc(N/C=C(\C#N)S(=O)(=O)c2ccc(Cl)cc2)nc(C)n1	/	/	/	i	/	/	/	/
Nc1c(-c2ccccc2)c(CSc2nc3ccccc3[nH]2)nn1-c1ccc(Cl)cc1	28.4	43.4*	2.6	i	29.1	24.7	-0.69	-3.04
O=C1CSC(c2cccnc2)N1c1ccc(F)cc1 (centres undefined)	0.1	0.0	1.4	i	/	/	/	/
CCOC(=O)CSc1nc2cc(C)cc(C)c2cc1C#N	98.7*	2.2	1.5	i	1.0	16.0	61*	0.71
CCOC(=O)/C(C#N)=C\c1cc(C)n(-c2ccccc2)c1C	80.8*	3.8	-1.7	i	4.0	26.1	-1.24	-2.09
O=C1CC(C(=O)Nc2ccc(Cl)cc2[N+](=O)[O-])C2(CCCCC2)O1 (centres undefined)	8.8	1.2	-1.1	i	/	/	/	/
O=C(O)c1ccc(CNC(=S)Nc2ccccc2)cc1	9.6	0.4	-1.5	i	/	/	/	/
CCOc1ccc(OCC)c(NC(=O)C2CCCN(c3nc(C)cc(C)n3)C2)c1 (centres undefined)	101.1*	2.4	-3.4	i	7.8	27.6	2.71	9.66
Cc1cccc(OCCn2c(S(=O)(=O)O)nc3ccccc32)c1	-1.8	-2.8	-8.2	i	/	/	/	/
N#CC(C#N)=C1C=C2C=C(N3CCOCC3)CCC2CC1 (centres undefined)	52.9	169.4*	-4.2	?	11.5	50.3*	7.66	24.9
O=C1/C(=C/c2ccc(N3CCOCC3)o2)SC(=Nc2ccccc2)N1CCc1c[nH]c2ccccc12	127.4*	81.2*	3.6	/	2.6	0.1	76.9*	192*
CCOC(=O)c1sc2cc([N+](=O)[O-])cc(SCC(C)C)c2c1N	59.9	31.6	2.4	?	23.4	-7.2	81.6*	129*
COC(=O)c1ccc(C(C(=O)NC2CCCCC2)N(Cc2ccccc2)C(=O)Cc2cccs2)cc1 (centres undefined)	45.1	48.4*	-3.9	i	26.1	27.2	-2.39	-4.54
O=Cc1c(Cl)[nH]c(=O)n1-c1ccccc1	104.1*	3.6	-5.4	i	2.1	4.5	-0.84	-0.94
O=C1CC(c2ccc(Cl)cc2)SC(N(c2ccccc2)c2ccccc2)=N1 (centres undefined)	1.9	0.5	-2.6	i	/	/	/	/
CCOC(=O)Cc1cc(=O)n2[nH]cc(-c3ccc(Cl)cc3)c2n1	-1.6	-0.8	0.2	i	/	/	/	/
O=C(NCC(=O)N(Cc1cccs1)C(C(=O)NC1CCCC1)c1cccnc1)c1ccco1 (centres undefined)	4.2	0.6	-2.0	i	/	/	/	/
Cc1ccc(S(=O)(=O)NN2C(=O)c3ccccc3NC2c2ccccc2)cc1 (centres undefined)	-1.3	-0.3	-9.8	i	/	/	/	/
CN1CCN(C2=CC3=CC(=C(C#N)C#N)CCC3CC2)CC1 (centres undefined)	85.0*	+	4.0	?	68.4*	53.3*	28.8*	46.8*
N#CC(C#N)=C1C=C2C=C(N3CCCCCC3)CCC2CC1 (centres undefined)	55.5	115.6*	1.0	/	138.5*	46.3	46.1*	131*
CN(C)c1ccc(/C=c2\sc3nc(-c4ccccc4)nn3c2=O)cc1	63.0	45.9*	0.0	/	14.9	14.9	79.6*	61.2*
O=C(Nc1ccc(Cl)cc1C(F)(F)F)c1ccccc1	36.2	43.5*	-2.3	i	0.8	9.4	0.26	-3.44

Bioassay records (PubChem BioAssay)
